According to ChEMBL document CHEMBL1156194, “Discovery of a new series of Aurora inhibitors through truncation of GSK1070916” (Bioorg Med Chem Lett, 2010):
The source made the active and inactive calls. The rule behind the calls is not given here.

Columns and labels:
A549 [1] = assay: Cytotoxicity against human A549 cells in presence of 10% human serum; format: functional, cell-based
Summary of the method: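 A549 cell proliferation assay run in 10% human serum. EC50 values are averages of at least two experiments, in nM.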

[2] = biological target: Aurora kinase B/Inner centromere protein (Homo sapiens, UniProt Q96GD4); assay: Inhibition of human recombinant aurora B/INCENP complex after 120 mins by IMAP fluorescence polarization assay; format: protein-complex assay
[3] = biological target: T1, Aurora kinase A/Targeting protein for Xklp2 (Homo sapiens, UniProt O14965); assay: Inhibition of human recombinant aurora A/TPX2 complex after 120 mins by IMAP fluorescence polarization assay; format: protein-complex assay
T1 sequence (O14965 whole entry): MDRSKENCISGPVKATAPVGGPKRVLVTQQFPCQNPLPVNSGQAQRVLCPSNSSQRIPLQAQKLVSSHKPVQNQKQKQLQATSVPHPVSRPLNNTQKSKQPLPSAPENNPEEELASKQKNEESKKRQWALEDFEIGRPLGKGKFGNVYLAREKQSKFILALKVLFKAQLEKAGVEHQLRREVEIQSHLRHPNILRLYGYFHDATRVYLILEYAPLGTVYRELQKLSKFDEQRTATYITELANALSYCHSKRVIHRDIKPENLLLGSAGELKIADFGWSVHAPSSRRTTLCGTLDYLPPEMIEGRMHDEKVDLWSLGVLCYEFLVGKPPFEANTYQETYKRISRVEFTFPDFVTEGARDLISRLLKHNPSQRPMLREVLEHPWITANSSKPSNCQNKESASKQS
T1 sequence (Q9ULW0 whole entry): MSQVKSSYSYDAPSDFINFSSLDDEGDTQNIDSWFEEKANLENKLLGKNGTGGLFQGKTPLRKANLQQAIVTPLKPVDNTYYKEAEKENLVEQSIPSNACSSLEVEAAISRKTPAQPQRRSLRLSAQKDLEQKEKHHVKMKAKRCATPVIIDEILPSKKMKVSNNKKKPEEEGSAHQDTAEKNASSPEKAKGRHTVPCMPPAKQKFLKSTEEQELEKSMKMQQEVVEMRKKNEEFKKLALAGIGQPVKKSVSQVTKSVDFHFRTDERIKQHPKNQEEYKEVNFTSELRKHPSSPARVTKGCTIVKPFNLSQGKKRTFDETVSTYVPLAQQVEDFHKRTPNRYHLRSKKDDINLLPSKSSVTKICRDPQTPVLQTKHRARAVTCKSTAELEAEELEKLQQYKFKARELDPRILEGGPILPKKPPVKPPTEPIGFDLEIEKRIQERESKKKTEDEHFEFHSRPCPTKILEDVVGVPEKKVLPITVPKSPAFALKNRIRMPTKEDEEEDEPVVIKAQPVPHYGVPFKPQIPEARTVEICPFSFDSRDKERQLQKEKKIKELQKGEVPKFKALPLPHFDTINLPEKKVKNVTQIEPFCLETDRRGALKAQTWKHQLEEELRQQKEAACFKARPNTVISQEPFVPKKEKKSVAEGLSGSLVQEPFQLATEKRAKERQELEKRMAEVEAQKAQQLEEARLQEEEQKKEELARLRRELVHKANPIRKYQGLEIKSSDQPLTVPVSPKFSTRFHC

A549 [4] = assay: Cell cycle arrest in human A549 cells assessed as 2N DNA accumulation at 5 times EC50 after 48 hrs by FACS analysis relative to control; format: functional
Summary of the method: (§1)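 A549 lung tumour cells treated at 5× the compound's EC50 from the cell proliferation assay, alongside a DMSO control. Cell cycle profile read after 48 h by FACS. Values are the percentage of cells with sub-2N, 2N, 2N to 4N, 4N and >4N DNA content.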

A549 [5] = assay: Cell cycle arrest in human A549 cells assessed as 4N DNA accumulation at 5 times EC50 after 48 hrs by FACS analysis relative to control; format: functional; summary of the method: as §1
A549 [6] = assay: Cell cycle arrest in human A549 cells assessed as sub-2N DNA accumulation at 5 times EC50 after 48 hrs by FACS analysis relative to control; format: functional; summary of the method: as §1
Aurora kinase B = Aurora kinase B (Homo sapiens, UniProt Q96GD4); assay: Inhibition of aurora B assessed as inhibition of histone H3 phosphorylation by ELISA based cellular mechanistic assay
Summary of the method: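 Cellular mechanistic assay: ELISA measuring intracellular Aurora B activity through phosphorylation of histone H3, an Aurora B-specific substrate. IC50 values are averages of at least two experiments.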

A549 [7] = assay: Cell cycle arrest in human A549 cells assessed as 2N to 4N DNA accumulation at 5 times EC50 after 48 hrs by FACS analysis relative to control relative to control; format: functional; summary of the method: as §1
A549 [8] = assay: Cell cycle arrest in human A549 cells assessed as greater than 4N DNA accumulation at 5 times EC50 after 48 hrs by FACS analysis relative to control; format: functional; summary of the method: as §1
A549 [9] = assay: Cell cycle arrest in human A549 cells assessed as multipolar spindle accumulation at 12 nM after 24 hrs by immunofluorescent staining microscopy; format: functional, cell-based
Summary of the method: (§2)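 A549 tumour cells treated at 12, 37 or 110 nM for 24 h. Cells stained with α-tubulin antibody for mitotic spindles, pericentrin antibodies for centrosomes, and […] for DNA. Mitotic phenotype scored by immunofluorescence.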

A549 [10] = assay: Cell cycle arrest in human A549 cells assessed as multipolar spindle accumulation at 37 nM after 24 hrs by immunofluorescent staining microscopy; format: functional, cell-based; summary of the method: as §2
A549 [11] = assay: Cell cycle arrest in human A549 cells assessed as malformed bipolar and monopolar spindle mixture accumulation at 110 nM after 24 hrs by immunofluorescent staining microscopy; format: functional, cell-based; summary of the method: as §2
[12] = Blood clearance in po dosed rat; format: ADME, organism-based; conditions: whole blood
Rattus norvegicus = assay: Dose normalized AUC in po dosed rat; format: ADME, organism-based; conditions: in vivo
[13] = Oral bioavailability in rat; format: ADME, organism-based; conditions: in vivo

Aurora kinase B/Inner centromere protein, sequence (Q96GD4 whole entry): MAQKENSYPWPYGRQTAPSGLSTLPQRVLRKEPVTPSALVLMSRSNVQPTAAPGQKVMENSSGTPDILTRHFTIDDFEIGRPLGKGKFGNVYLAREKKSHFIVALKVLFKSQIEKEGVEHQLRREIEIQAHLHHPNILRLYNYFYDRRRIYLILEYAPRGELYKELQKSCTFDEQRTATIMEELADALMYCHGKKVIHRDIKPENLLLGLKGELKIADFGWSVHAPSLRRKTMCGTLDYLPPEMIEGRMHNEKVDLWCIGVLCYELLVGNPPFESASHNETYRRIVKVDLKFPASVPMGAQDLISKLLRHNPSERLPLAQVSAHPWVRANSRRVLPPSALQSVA
Aurora kinase B/Inner centromere protein, sequence (Q9NQS7 whole entry, further chain): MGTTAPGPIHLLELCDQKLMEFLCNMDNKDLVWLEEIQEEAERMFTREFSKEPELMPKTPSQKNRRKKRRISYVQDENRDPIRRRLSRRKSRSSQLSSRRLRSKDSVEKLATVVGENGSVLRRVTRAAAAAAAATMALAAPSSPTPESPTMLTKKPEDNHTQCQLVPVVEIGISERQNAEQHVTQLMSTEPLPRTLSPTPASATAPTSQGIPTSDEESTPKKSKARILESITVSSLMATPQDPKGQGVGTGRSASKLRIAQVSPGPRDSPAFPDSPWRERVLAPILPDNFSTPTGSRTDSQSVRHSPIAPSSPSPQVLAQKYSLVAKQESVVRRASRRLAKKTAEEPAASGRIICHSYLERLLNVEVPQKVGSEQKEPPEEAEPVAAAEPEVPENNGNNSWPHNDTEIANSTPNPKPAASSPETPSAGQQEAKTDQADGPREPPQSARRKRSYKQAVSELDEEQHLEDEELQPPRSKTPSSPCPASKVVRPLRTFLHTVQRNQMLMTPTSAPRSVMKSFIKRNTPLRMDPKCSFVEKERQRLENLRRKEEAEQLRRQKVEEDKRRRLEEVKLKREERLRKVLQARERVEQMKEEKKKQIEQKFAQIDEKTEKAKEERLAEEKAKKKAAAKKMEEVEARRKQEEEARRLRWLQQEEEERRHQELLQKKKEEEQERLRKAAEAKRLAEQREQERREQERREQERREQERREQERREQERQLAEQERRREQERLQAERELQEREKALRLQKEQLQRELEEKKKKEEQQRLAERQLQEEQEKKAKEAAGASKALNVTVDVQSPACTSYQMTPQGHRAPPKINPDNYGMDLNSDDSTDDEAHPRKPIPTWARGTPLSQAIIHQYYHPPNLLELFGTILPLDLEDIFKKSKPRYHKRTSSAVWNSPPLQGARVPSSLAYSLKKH
Aurora kinase B, sequence (Q96GD4 whole entry): as the sequence (Q96GD4 whole entry) above

| IC50 ([2]; read-out: IC50) | IC50 [3] | IC50 (Aurora kinase B) | IC50 ([2]; read-out: pIC50 (converted)) | Compound | EC50 (A549 [1]) | Activity (A549 [4]) | Activity (A549 [5]) | Activity (A549 [6]) | Activity (A549 [7]) | Activity (A549 [8]) | Activity (A549 [9]) | Activity (A549 [10]) | Activity (A549 [11]) | CL/F [12] | AUC (Rattus norvegicus) | bioavailability [13] |
| --- | --- | --- | --- | --- | --- | --- | --- | --- | --- | --- | --- | --- | --- | --- | --- | --- |
| 26 nM | > 10000 nM |  |  | CCn1cc(-c2ccnc3[nH]ccc23)c(-c2ccc(NC(=O)N(C)C)cc2)n1 | 1530 nM |  |  |  |  |  |  |  |  |  |  |  |
| 5.7 nM | 128 nM | 104 nM |  | CN(C)Cc1cccc(-c2cc3c(-c4cnn(C)c4)ccnc3[nH]2)c1 | 134 nM | 13% | 43% | 36% | 4% | 3% |  |  |  |  |  |  |
| 0.61 nM | 7.9 nM | 9 nM |  | CN(C)Cc1ccc(-c2cc3c(-c4cnn(C)c4)c(Cl)cnc3[nH]2)cc1 | 13 nM | 14% | 40% | 27% | 5% | 15% | Active | Active |  |  |  |  |
| 782 nM | 584 nM | 13400 nM |  | c1cc(-c2cn[nH]c2)c2cc[nH]c2n1 | 2570 nM |  |  |  |  |  |  |  |  |  |  |  |
|  |  |  | 2 nM | CCn1cc(-c2ccnc3[nH]ccc23)c(-c2ccc(NC(=O)Nc3ccccc3)cc2)n1 |  |  |  |  |  |  |  |  |  |  |  |  |
| 802 nM | 982 nM | 6160 nM |  | Cn1cc(-c2ccnc3[nH]ccc23)cn1 | 11700 nM |  |  |  |  |  |  |  |  |  |  |  |
| 0.51 nM | 6.2 nM | 67 nM |  | CN(C)Cc1cccc(-c2cc3c(-c4cnn(C)c4)c(Cl)cnc3[nH]2)c1 | 21 nM | 6% | 26% | 34% | 4% | 30% |  | Active | Active |  |  |  |
| 3.2 nM |  | 32 nM |  | CCn1cc(-c2ccnc3[nH]c(-c4cccc(CN(C)C)c4)cc23)c(-c2ccc(NC(=O)N(C)C)cc2)n1 [GSK-1070916] | 7 nM | 6% | 23% | 21% | 3% | 47% |  |  |  |  |  |  |

| Compound | IC50 ([2]; read-out: IC50) | IC50 [3] | IC50 (Aurora kinase B) | IC50 ([2]; read-out: pIC50 (converted)) | EC50 (A549 [1]) | Activity (A549 [4]) | Activity (A549 [5]) | Activity (A549 [6]) | Activity (A549 [7]) | Activity (A549 [8]) | Activity (A549 [9]) | Activity (A549 [10]) | Activity (A549 [11]) | CL/F [12] | AUC (Rattus norvegicus) | bioavailability [13] |
| --- | --- | --- | --- | --- | --- | --- | --- | --- | --- | --- | --- | --- | --- | --- | --- | --- |
| CN(C)Cc1ccc(-c2cc3c(-c4cnn(C)c4)ccnc3[nH]2)cc1 | 5.9 nM | 76 nM | 169 nM |  | 24 nM | 32% | 29% | 30% | 7% | 2% |  |  |  | 86 mL/min/kg | 139 ng·h/mL/mg/kg | 72% |
